Data: the EternaBench riboswitch data

System: MS2 coat protein
Assay: apparent Kd, MS2 coat protein; higher = weaker binding; RNA-MaP array; FMN 200 µM where present
Summary of the method: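 The apparent Kd is the median of filtered binding-curve fits, one per cluster, to green signal normalised to red-channel RNA signal and control-cluster median Fmax. The clusters were on Illumina sequencing chips, and stalled E. coli RNA polymerase had transcribed the designs on them. Titration used SNAP-549-labelled MS2 coat protein from 0.7 or 1.5 nM, doubling to 3 µM, without and then with constant ligand, in 100 mM Tris-HCl pH 7.5, 80 mM KCl, 4 mM MgCl2, BSA, DTT, yeast tRNA and Tween-20.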

[1] = designed as: OFF switch for flavin mononucleotide, no ligand
[2] = ligand present: flavin mononucleotide, designed as: OFF switch for flavin mononucleotide
[3] = designed as: ON switch for flavin mononucleotide, no ligand
[4] = ligand present: flavin mononucleotide, designed as: ON switch for flavin mononucleotide

Sequence: ACAAAUGGAGGAUAUACAUGAGGAUCACCCAUGUUUAUCCUACAUAUGUGAUAAUCAUGUAGAAGGCCAUUUGA
- apparent Kd [1]: 24.7 nM
- apparent Kd [2]: 15.9 nM

Sequence: UUAAUAAGUGUGAGGAUAUGCUGGUCCUUGGAUCAGCAGAAGGCACAUGAGGAUCACCCAUGUACAAUAUAUUA
- apparent Kd [1]: 33.6 nM
- apparent Kd [2]: 215 nM

Sequence: GCAGGCUUCGAGAAGGACAUGAGGAUCACCCAUGUGCGUGUGAAGCAGCCGUGAGGCUGCAUCAUGUAGGAUAUCGGAGUCUGC
- apparent Kd [1]: 70.8 nM
- apparent Kd [2]: 573 nM

Sequence: GAUGUAUUCGUAGGAUAUCCGUCGCCACCGUGUGGAGAAGGACGAACAUGAGGAUCACCCAUGUAUCAUGGUGUAGACACUUUC
- apparent Kd [1]: 142 nM
- apparent Kd [2]: 190 nM

Sequence: GCGUCAUGCAGAGGAUAUUGUUGCGGAUCUCUAUAAGAAGGCUGUACAUGAGGAUCACCCAUGUCACCACAUGAGGGUCACGUG
- apparent Kd [1]: 22.1 nM
- apparent Kd [2]: 41.2 nM

Sequence: AGUCAUACAGGAUAUACAUGAGGAUCACCCAUGUAUAUCCUACAUGGGUGAUCCUCAUGUAGAAGGGUAUGACA
- apparent Kd [1]: 13.5 nM
- apparent Kd [2]: 11.6 nM

Sequence: UGUCUAUUUGAAGGAUAUCUAAGCAUAAACCAGAGAGAAGGUCAAUUAUACAUGAGGAUCACCCAUGUUGAGAUUAAUGGGUUU
- apparent Kd [1]: 20.5 nM
- apparent Kd [2]: 26.4 nM

Sequence: UAAAUACAUGAGGAUCACCCAUGUCAAAAGACAUGAGGAUAUGUACAGUCUUCGGUCUGUACAGAAGGCAUGAAUA
- apparent Kd [3]: 464 nM
- apparent Kd [4]: 35 nM

Sequence: UUCCUCACUUCUUUGACUCACAUGAGGAUCACCCAUGUAAUAUAGGAUAUGCAUUUUAUUUCUUUGCAGAAGGAUAUUAGUUUU
- apparent Kd [1]: 44.8 nM
- apparent Kd [2]: 141 nM

Sequence: AAAAAGUGAGGAUAUGCUGCUCGUCACUUGCGUGAUGAGUAGCAGAAGGCACAUGAGGAUCACCCAUGUAAAAA
- apparent Kd [1]: 36.2 nM
- apparent Kd [2]: 42.8 nM

Sequence: AAUAAUUAUUAAGGAUAUGGGUUGAUAACAUGAGGAUCACCCAUGUUAAAUAAGCCGAGAGGCUACUAGAAGGAUAUAUAUAUU
- apparent Kd [3]: 1050 nM
- apparent Kd [4]: 435 nM

Sequence: CAGCGAUAGCUAAAGUAUCUAUCAGAGGAUAUUCAUGAAACAUGAGGAUCACCCAUGUGAAACUGGGAGAAGGCUGAUAGAUAG
- apparent Kd [4]: 5.92 nM

Sequence: UAUUUAAGAGGAUAUACAUGAGGAUCACCCAUGUGUGUCAAUACGCGUGAUUUUUCAUGUAGAAGGCUUGGGUA
- apparent Kd [1]: 233 nM
- apparent Kd [2]: 129 nM

Sequence: UUGGACGUCGUAGGAUAUGUAGGAUAUUCCUACAUGAGGAUCACCCAUGUUAACAUGGAAGAAGGACAGAAGGACGAUGUCCAU
- apparent Kd [3]: 326 nM
- apparent Kd [4]: 4.76 nM

Sequence: UGAUUCGAGGCUAAGCCUCCAUCACAGGAUAUGCACGAGACAUGAGGAUCACCCAUGUGGCGAAGGCAGAAGGGUGAUACGUCU
- apparent Kd [3]: 197 nM
- apparent Kd [4]: 24.6 nM

Sequence: UCCUUACUGGUCAGGAUAUACAUUCGCUACUCCUUGUAGAAGGGACAUGAGGAUCACCCAUGUACUUUACAUUC
- apparent Kd [1]: 17.4 nM
- apparent Kd [2]: 18.9 nM

Sequence: ACAGGCUUCGAGAAGGACAUGAGGAUCACCCAUGUGCGUGUGAAGCAGCCGUGAGGCUGCAUCAUGUAGGAUAUCGGAGUCUGA
- apparent Kd [1]: 75.5 nM
- apparent Kd [2]: 559 nM

Sequence: UAGUAUAAGGGCAUUACACAUGAGGAUCACCCAUGUACGUUAGAGGAUAUGCAUUCCAGUCGAACGUAGAAGGUUAGAGAAGGG
- apparent Kd [1]: 211 nM
- apparent Kd [2]: 176 nM

Sequence: CCUCUACAUGAGGAUCACCCAUGUGAGGAUAUCUCGGAGCAGCCACUUAAGGCACUCCAGAGAAGGCACGUGUA
- apparent Kd [1]: 18 nM
- apparent Kd [2]: 25.7 nM

Sequence: UGAAAUCAUGUAGGAUAUGCAUGGCGAAGCUACGCAGAAGGACAUGAGGAUCACCCAUGUUAUAGCUACCCAGUUAGGUGGCAA
- apparent Kd [1]: 145 nM
- apparent Kd [2]: 157 nM

Sequence: AUGCUUCACACAGGAUAUACAUGAGGAUCACCCAUGUGUCCACAGUAGCUGACACGAGCUACGCGGUAGAAGGGUGUGAAGCAU
- apparent Kd [1]: 18.5 nM
- apparent Kd [2]: 61.2 nM

Sequence: GGAAAACAUGAGGAUCACCCAUGUGAGGAUAUCGAUGUCCAAAGGAAAGUGCGGGACUCGAGAAGGCACUUGGA
- apparent Kd [1]: 45.4 nM
- apparent Kd [2]: 39 nM

Sequence: CUUUUGUGAGGAUAUCAGUAGUAAAUAUAUAAAAUUACUACUGAGAAGGCACAUGAGGAUCACCCAUGUUCCUC
- apparent Kd [1]: 38.1 nM
- apparent Kd [2]: 274 nM

Sequence: AAUUGGAUCCAGAAGGCAUGGACGACCCGUCACAUUAACAUGAGGAUCACCCAUGUCAAAAUACAUGAGGAUAUGGAUCCUAAA
- apparent Kd [3]: 905 nM
- apparent Kd [4]: 37.9 nM

Sequence: AUAGCAUACCGAGGAUAUUCAUAUAAUAAAUAAACAUGAGGAUCACCCAUGUGGCGAAAGCCUAGGGAGAAGGCGGAAUGCUAA
- apparent Kd [3]: 218 nM
- apparent Kd [4]: 23.3 nM

Sequence: UUAUGUGUCGUAGGAUAUCAUUAGAUUUGUAAUUUAAUUGUAAUUUACAUAUGAGAAGGACGUAUACAUGAGGAUCACCCAUGU
- apparent Kd [1]: 25.5 nM
- apparent Kd [2]: 35.9 nM

Sequence: UGUGUGUGGGCAGGAUAUGCAUGAAUAUGUAUGAUGUAGUGUGAUGUAACAUGAGGAUCACCCAUGUAGAAGGGCCGGUGUGUG
- apparent Kd [1]: 99.3 nM
- apparent Kd [2]: 116 nM

Sequence: UGUCCAUAGCAGAAGGACAUAAAUAACCAUGAAAACAUGAGGAUCACCCAUGUAGGAUAUGCUAUGGACUAAGAGCGAAAGCUC
- apparent Kd [1]: 5.38 nM
- apparent Kd [2]: 17.8 nM

Sequence: AAUAAGUGAGGAUAUACGUCUGGACCCGGGAGGGCUAUAUAACAUGAGGAUCACCCAUGUAGAAGGCACAAUAA
- apparent Kd [1]: 13.9 nM
- apparent Kd [2]: 15.9 nM

Sequence: CAAGGGCAUGAGAAGGCAUAAUUUAUAAUACCACAUGUUUACAUGAGGAUCACCCAUGUUACCUAUGAGGAUAUCAUGCCUACA
- apparent Kd [1]: 14.3 nM
- apparent Kd [2]: 13.1 nM

Sequence: UGAGACCUCACAGGAUAUGCUGGACUUUGUCCAGCAGAAGGGUGAAAACAUGAGGAUCACCCAUGUAUGGUCUCCAAAUUUAAG
- apparent Kd [3]: 191 nM
- apparent Kd [4]: 12.7 nM

Sequence: AGAAAUUAGUGAGGAUAUGCUUAAAUUGUAGUUGCAGAAGGCACGGACCACAAGACAUGAGGAUCACCCAUGUGGUAUUUAGAU
- apparent Kd [1]: 28.9 nM
- apparent Kd [2]: 33 nM

Sequence: AAUAUAAGAGCUGGAAAUCUCAAAACAUGAGGAUCACCCAUGUAGGAUAUCAGCACGAUAAGUGCUGAGAAGGACAUCCAGCUC
- apparent Kd [1]: 16 nM
- apparent Kd [2]: 18.1 nM

Sequence: AUCAGCUCGUCAGGAUAUACGUCACUGCGUCAGCAGUCUGGUAAGAUCACAUGAGGAUCACCCAUGUAGAAGGGACGAGCUGAU
- apparent Kd [1]: 19.1 nM
- apparent Kd [2]: 288 nM

Sequence: UUUAGUUUAGGAUAUGUAGACAUUAACAUGAGGAUCACCCAUGUAGAUCCUGAAUUGACUACAGAAGGAAGCAUUU
- apparent Kd [1]: 248 nM
- apparent Kd [2]: 446 nM

Sequence: GUAGCUUUCCGAGGAUAUUCAGGGCGUGGAUAUACAUGAGGAUCACCCAUGUGGCGGAAGCCUAGGGAGAAGGCGGGCUGCUUC
- apparent Kd [3]: 47.7 nM
- apparent Kd [4]: 19 nM

Sequence: GUAGAGUCAGGAUAUACGAGAUCGAAAGAUCAGUAAUCCUCACAUGAGGAUCACCCAUGUAGAAGGGACUCUAC
- apparent Kd [1]: 23.4 nM
- apparent Kd [2]: 344 nM

Sequence: UUGUACAUAGGAUAUAGUUGUUUGUACAUGAGGAUCACCCAUGUUAUGUAUGUUUUGUUUCUAGAAGGAUGUUGAU
- apparent Kd [1]: 50.2 nM
- apparent Kd [2]: 38.9 nM

Sequence: GUGGUCAGACAUGAGGAUCACCCAUGUGGAAUAAAUAAGGAGAAGGAUAUAGAAUAUAGGAUAUACUAGAAGGUCUGGUUGGUG
- apparent Kd [3]: 67.3 nM
- apparent Kd [4]: 73.1 nM

Sequence: UAUGUUGUUGUGAGGAUAUACUUAGUUUGACCGUAGUAGAAGGCACAUGAGGAUCACCCAUGUAGAUUUUUGGU
- apparent Kd [1]: 9.54 nM
- apparent Kd [2]: 15.8 nM

Sequence: GGGUACAUCGGAGGAUAUCAUGUAAAUACAUGAGGAUCACCCAUGUCGAUGGAGACAUCGGAGAUUGAGAAGGCCGAUGUGCCG
- apparent Kd [3]: 145 nM
- apparent Kd [4]: 9.5 nM

Sequence: GUGUGAAUAGGAGGAUAUAUACAACAUGAGGAUCACCCAUGUACCCGUGUAGUAGAAGGUUUGUUUUUAUAUAAUAUUAUAUUU
- apparent Kd [3]: 26.8 nM
- apparent Kd [4]: 21.6 nM

Sequence: CCUGUACAUGAGGAUCACCCAUGUUAGGAUAUCUCGCCGUCGGCUUGCCGACGGUAUUAGAGAAGGGACAAGGG
- apparent Kd [1]: 32.3 nM
- apparent Kd [2]: 37.6 nM

Sequence: AAAAAAAAAAGGCAGGAUAUCUAAAAAAAAACAUGAGGAUCACCCAUGUAAAAAAAAAAAAAGUGGGAGAAGGGCCAAAAAAAAAA
- apparent Kd [3]: 35.9 nM
- apparent Kd [4]: 18.1 nM

Sequence: AAUAUACAUGAGGAUCACCCAUGUUAGGUGGGACUAGGAUAUCAGAGUACAUUAUGAACAUGAGAAGGAGUCUCAG
- apparent Kd [3]: 66.2 nM
- apparent Kd [4]: 24.2 nM

Sequence: AAACUGCAUGUGAGGAUAUGCACCGGCUAAACCGGGCAGAAGGCACAUGAGGAUCACCCAUGUCAUCCUAUUGC
- apparent Kd [1]: 9.41 nM
- apparent Kd [2]: 18.4 nM

Sequence: AUACCACGAGGAUAUCGUCUAUAAUACAUGAGGAUCACCCAUGUUAUAUAUGUAAUGUUUCGAGAAGGCGUGUUUU
- apparent Kd [1]: 16.6 nM
- apparent Kd [2]: 12.9 nM

Sequence: GGUAUACAUGAGGAUCACCCAUGUCGUAUGACAUGAGGAUAUGUACAGACUUCGGUCUGUACAGAAGGCGUGUGUC
- apparent Kd [3]: 362 nM
- apparent Kd [4]: 158 nM
